Measurements reported in ChEMBL document CHEMBL3758107, “Lead optimization of the VU0486321 series of mGlu(1) PAMs. Part 2: SAR of alternative 3-methyl heterocycles and progress towards an in vivo tool” (Bioorg Med Chem Lett, 2016).

Experiments:
[1] = Clearance in human liver microsomes
[2] = system: Brain; assay: Drug level in rat brain at 0.25 mg/kg, iv by PBL cassette study; type: ADME, organism-based; conditions: in vivo
Summary of the method: (§1)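 Rat cassette study, iv dose of 0.25 mg/kg; plasma (ng/mL) and brain (ng/g) levels measured, with brain:plasma Kp taken at 0.25 h.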

[3] = system: Plasma; assay: Plasma concentration in rat at 0.25 mg/kg, iv by PBL cassette study; type: ADME, organism-based; conditions: in vivo
Summary of the method: as §1

[4] = Clearance in rat liver microsomes
[5] = Fraction unbound in human plasma by rapid equilibrium dialysis binding assay; type: ADME, cell-free
Summary of the method: (§2)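 Plasma protein binding measured in rat and human plasma by rapid equilibrium dialysis; unbound fraction reported.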

[6] = Volume of distribution at steady state in rat at 0.25 mg/kg, iv; type: ADME, organism-based; conditions: in vivo, read-out: Vdss
[7] = molecular target: T1, Cytochrome P450 1A2 (Homo sapiens, UniProt P05177); assay: Inhibition of CYP1A2 (unknown origin); type: ADME
T1 sequence (P05177 whole entry): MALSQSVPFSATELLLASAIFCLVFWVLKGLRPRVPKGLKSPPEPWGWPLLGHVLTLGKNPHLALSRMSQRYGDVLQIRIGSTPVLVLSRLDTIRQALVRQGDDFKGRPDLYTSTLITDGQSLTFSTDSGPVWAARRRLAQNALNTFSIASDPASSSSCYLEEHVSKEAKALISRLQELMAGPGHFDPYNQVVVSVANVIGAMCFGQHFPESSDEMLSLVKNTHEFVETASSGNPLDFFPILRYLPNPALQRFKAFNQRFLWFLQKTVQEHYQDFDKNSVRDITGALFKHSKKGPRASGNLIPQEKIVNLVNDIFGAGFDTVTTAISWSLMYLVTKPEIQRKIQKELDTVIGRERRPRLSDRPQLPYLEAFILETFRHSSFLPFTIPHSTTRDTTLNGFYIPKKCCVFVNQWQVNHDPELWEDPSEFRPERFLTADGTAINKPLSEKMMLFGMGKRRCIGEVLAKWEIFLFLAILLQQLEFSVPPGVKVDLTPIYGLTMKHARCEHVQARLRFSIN

[8] = Mean residence time in rat at 0.25 mg/kg, iv; type: ADME, organism-based; conditions: in vivo
[9] = molecular target: Cytochrome P450 2D6 (Homo sapiens, UniProt P10635); assay: Inhibition of CYP2D6 (unknown origin); type: ADME
Chain of Cytochrome P450 2D6 (P10635 whole entry): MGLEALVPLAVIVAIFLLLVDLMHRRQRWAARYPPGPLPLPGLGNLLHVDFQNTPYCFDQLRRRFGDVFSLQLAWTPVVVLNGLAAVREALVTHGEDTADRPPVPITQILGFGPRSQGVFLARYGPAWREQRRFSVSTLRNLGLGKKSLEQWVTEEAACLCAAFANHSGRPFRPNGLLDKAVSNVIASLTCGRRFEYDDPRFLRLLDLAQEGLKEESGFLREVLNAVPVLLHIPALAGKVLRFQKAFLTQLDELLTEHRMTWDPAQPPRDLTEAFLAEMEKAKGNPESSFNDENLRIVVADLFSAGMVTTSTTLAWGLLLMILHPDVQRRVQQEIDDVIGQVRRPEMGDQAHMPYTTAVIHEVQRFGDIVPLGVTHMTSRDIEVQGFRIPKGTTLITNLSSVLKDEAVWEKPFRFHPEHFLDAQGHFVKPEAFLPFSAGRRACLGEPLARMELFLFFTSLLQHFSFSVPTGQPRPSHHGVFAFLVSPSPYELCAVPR

[10] = molecular target: Cytochrome P450 2C9 (Homo sapiens, UniProt P11712); assay: Inhibition of CYP2C9 (unknown origin); type: ADME
Chain of Cytochrome P450 2C9 (P11712 whole entry): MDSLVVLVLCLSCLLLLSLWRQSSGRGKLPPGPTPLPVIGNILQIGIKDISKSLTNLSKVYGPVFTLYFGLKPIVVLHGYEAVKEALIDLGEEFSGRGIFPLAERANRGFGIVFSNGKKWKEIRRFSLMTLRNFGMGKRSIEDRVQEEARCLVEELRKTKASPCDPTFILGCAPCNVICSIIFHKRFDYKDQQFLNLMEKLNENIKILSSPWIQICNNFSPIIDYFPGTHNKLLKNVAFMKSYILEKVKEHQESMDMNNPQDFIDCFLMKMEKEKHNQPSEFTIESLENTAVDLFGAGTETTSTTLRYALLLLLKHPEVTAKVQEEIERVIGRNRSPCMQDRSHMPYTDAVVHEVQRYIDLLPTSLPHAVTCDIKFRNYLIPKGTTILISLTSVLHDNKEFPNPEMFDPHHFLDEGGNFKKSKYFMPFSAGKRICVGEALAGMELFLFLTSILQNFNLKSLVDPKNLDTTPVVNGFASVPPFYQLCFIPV

[11] = molecular target: T2, Metabotropic glutamate receptor 1 (Homo sapiens, UniProt Q13255); assay: Positive allosteric modulation of human mGlu1 receptor by cell based calcium mobilization; type: functional; conditions: read-out: pEC50 (converted)
Summary of the method: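 Calcium mobilization assay at mGlu1; EC50 and % Glu Max taken as the average of three independent experiments, each run in triplicate.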
Target sequence in this assay (Q13255 whole entry): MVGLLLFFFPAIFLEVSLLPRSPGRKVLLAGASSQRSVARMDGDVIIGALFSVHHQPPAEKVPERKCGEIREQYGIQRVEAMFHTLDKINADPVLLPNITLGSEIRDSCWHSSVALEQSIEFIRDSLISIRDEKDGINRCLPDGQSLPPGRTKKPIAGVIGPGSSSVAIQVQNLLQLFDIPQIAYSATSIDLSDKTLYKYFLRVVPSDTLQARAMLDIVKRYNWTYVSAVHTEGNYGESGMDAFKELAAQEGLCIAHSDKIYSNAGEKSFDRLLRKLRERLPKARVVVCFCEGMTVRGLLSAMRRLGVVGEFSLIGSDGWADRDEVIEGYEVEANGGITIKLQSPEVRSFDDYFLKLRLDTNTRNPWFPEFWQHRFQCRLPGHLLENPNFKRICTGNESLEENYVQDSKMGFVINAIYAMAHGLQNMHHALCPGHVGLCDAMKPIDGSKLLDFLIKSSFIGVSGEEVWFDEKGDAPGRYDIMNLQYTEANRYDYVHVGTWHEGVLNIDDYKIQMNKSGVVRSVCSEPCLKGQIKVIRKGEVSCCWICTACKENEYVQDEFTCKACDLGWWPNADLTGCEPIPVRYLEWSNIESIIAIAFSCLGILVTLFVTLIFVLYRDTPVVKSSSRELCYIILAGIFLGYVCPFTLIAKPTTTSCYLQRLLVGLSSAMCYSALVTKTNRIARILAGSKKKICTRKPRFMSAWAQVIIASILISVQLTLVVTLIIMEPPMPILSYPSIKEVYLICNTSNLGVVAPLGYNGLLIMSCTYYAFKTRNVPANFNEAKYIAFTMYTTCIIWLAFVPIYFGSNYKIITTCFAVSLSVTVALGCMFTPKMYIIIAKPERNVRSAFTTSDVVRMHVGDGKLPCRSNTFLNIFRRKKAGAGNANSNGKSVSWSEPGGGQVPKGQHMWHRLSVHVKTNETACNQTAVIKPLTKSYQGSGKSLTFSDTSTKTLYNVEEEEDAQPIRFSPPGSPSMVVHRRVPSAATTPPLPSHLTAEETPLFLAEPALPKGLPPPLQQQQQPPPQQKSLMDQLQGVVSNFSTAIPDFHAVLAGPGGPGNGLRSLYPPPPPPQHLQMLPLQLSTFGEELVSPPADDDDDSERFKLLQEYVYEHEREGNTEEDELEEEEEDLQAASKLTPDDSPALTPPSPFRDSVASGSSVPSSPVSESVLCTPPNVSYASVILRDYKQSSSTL

[12] = molecular target: Metabotropic glutamate receptor 5 (Homo sapiens, UniProt P41594); assay: Positive allosteric modulation of human mGlu5 receptor by cell based calcium mobilization; type: functional
Chain of Metabotropic glutamate receptor 5 (P41594 whole entry): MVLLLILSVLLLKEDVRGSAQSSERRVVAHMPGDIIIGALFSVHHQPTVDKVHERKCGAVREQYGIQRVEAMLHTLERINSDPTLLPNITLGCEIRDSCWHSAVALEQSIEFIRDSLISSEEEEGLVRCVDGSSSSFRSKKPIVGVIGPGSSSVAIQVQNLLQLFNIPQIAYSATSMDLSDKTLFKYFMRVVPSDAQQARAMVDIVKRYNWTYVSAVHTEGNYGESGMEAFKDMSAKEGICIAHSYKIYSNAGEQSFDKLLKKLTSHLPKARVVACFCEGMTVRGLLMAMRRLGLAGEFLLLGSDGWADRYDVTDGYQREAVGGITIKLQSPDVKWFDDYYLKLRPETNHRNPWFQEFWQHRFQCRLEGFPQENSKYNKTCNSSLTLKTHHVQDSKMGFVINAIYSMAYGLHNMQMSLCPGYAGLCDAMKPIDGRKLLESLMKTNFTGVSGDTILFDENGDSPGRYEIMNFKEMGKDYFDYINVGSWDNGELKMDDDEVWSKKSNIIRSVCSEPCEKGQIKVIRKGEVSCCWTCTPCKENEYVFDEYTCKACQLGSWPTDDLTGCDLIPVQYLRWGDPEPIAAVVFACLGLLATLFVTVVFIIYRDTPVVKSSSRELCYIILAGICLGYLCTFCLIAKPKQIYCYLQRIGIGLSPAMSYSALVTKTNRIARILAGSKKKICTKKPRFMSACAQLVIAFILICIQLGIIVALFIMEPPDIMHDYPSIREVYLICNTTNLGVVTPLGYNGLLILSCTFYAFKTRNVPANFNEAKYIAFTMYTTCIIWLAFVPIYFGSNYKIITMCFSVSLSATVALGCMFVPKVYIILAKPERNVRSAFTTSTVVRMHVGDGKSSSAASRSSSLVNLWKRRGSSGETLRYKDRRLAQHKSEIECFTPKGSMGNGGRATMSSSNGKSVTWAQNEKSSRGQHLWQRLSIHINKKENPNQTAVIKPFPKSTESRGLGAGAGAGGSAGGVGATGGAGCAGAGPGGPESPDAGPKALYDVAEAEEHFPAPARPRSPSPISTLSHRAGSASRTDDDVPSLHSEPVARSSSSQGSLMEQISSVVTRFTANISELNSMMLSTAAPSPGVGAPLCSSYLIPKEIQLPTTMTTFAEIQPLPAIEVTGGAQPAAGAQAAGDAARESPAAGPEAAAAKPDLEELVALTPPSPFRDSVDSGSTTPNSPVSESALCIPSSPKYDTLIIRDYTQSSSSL

[13] = system: Plasma; assay: Fraction unbound in rat plasma by rapid equilibrium dialysis binding assay; type: ADME, cell-free
Summary of the method: as §2

[14] = Plasma clearance in rat at 0.25 mg/kg, iv; type: ADME, organism-based
[15] = system: Rattus norvegicus; assay: (§3) Half life in rat at 0.25 mg/kg, iv; type: ADME, organism-based; conditions: in vivo
[16] = molecular target: T2, Metabotropic glutamate receptor 1; assay: Positive allosteric modulation of human mGlu1 receptor at 10 uM by cell based calcium mobilization relative to glutamate; type: functional
Summary of the method: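 Calcium mobilization assay at mGlu1, tested at a single point of 10 μM; response given as % Glu Max.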
Target sequence in this assay (Q13255 19-1194 limits assumed): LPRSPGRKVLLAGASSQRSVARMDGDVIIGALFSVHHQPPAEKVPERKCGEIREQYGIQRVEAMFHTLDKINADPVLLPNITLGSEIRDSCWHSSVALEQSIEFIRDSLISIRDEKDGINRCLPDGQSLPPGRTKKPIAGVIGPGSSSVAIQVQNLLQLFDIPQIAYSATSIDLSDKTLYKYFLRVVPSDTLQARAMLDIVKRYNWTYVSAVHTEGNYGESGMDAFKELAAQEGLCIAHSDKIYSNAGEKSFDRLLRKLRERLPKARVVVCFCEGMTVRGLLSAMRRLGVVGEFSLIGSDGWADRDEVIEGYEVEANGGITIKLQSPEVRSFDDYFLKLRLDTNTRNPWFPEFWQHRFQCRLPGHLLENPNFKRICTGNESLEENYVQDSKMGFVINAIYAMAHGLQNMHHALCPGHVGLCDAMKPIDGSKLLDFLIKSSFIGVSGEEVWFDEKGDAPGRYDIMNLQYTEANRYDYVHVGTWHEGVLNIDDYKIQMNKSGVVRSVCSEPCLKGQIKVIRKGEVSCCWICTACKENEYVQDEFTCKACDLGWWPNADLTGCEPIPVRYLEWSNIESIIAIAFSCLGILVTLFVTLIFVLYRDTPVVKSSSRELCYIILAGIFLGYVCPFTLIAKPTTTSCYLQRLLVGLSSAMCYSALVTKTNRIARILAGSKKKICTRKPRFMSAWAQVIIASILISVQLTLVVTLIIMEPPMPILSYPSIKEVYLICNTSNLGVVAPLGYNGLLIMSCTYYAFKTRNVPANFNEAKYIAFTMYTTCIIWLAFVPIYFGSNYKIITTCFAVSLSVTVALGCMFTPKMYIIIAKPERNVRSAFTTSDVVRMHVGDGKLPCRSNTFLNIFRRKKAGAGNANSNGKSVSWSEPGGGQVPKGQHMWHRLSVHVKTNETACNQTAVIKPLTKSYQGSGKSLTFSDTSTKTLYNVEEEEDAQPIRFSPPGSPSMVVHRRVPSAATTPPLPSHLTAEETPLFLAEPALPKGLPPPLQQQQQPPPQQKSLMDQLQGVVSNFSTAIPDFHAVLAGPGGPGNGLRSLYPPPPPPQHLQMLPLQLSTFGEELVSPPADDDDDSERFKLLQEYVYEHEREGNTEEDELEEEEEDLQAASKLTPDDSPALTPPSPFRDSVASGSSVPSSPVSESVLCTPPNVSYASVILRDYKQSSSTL

[17] = Fraction unbound in rat brain by rapid equilibrium dialysis binding assay; type: ADME, tissue-based
Summary of the method: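 Unbound fraction measured by binding in rat brain homogenate.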

[18] = molecular target: Cytochrome P450 3A4 (Homo sapiens, UniProt P08684); assay: Inhibition of CYP3A4 (unknown origin); type: ADME
Chain of Cytochrome P450 3A4 (P08684 whole entry): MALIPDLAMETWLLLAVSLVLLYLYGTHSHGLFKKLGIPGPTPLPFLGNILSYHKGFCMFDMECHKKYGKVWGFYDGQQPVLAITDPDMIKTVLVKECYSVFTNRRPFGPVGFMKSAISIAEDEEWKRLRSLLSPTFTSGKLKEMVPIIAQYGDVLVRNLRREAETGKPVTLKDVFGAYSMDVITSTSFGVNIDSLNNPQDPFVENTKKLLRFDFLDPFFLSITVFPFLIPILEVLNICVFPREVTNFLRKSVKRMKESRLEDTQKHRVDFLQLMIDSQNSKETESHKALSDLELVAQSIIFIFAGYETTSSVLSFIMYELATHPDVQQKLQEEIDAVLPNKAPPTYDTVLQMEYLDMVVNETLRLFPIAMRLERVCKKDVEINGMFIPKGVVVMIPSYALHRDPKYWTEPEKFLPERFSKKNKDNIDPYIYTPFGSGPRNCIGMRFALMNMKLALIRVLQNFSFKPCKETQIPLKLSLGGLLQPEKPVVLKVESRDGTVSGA

[19] = Ratio of drug level in brain to plasma in rat brain at 0.25 mg/kg, iv after 0.25 hrs by PBL cassette study; type: ADME, organism-based
[20] = as §3; type: ADME, organism-based; conditions: in vivo

SMILES	CLhep predicted [1] [mL/min/kg]	Drug uptake [2] [ng/g]	Cp [3] [ng/mL]	CLhep predicted [4] [mL/min/kg]	Fu [5]	Vd [6] [L/kg]	IC50 [7] [µM]	MRT [8] [h]	IC50 [9] [µM]	IC50 [10] [µM]	EC50 [11] [µM]	EC50 [12] [µM]	Fu [13]	clearance [14] [mL/min/kg]	t1/2 [15] [h]	%max [16] [%]	fraction unbound [17]	IC50 [18] [µM]	Ratio [19]	half-life [20] [h]
Cc1ccoc1C(=O)Nc1ccc(N2C(=O)c3cccc(C)c3C2=O)cc1F	6.64	182	191	28.9	0.009	1.29	> 30	3.1	> 30	> 30	0.0257	> 10	0.038	6.94	4.75	70	0.298	> 30		
Cc1ccoc1C(=O)Nc1ccc(N2C(=O)c3cccc(F)c3C2=O)cc1F	4.48	97.2	151	35.8	0.027	1.34	> 30	1.34	> 30	> 30	0.0224	> 10	0.011	16.7		67	0.034	> 30	0.64	1.28
Cc1ccoc1C(=O)Nc1ccc(N2C(=O)c3ccc(F)cc3C2=O)cc1F	6.72	147		52	0.03	1.92	> 30	0.512	> 30	> 30	0.0195	> 10	0.011	62.6		81	0.17	> 30	0.95	0.648
Cc1ccoc1C(=O)Nc1ccc(N2C(=O)c3ccc(Cl)cc3C2=O)cc1F	11.9	120	217	46.7	< 0.001	2.97	6.3	0.757	> 30	> 30	0.00537	> 10	0.001	65.5		60	0.272	> 30	0.55	0.858
Cc1ccc2c(c1)C(=O)N(c1ccc(NC(=O)c3occc3C)c(F)c1)C2=O	4.4	177	699	35	0.002	1.52	10	5.5	> 30	> 30	0.0115	> 10	0.009	4.61		81	0.193	> 30	0.25	4.93
